Here are results for five compounds from article PMC9933479 (ACS Omega, 2023).

The term IC50 denotes the point on the concentration scale where inhibition reaches its midpoint. Low readings indicate greater potency, high ones weaker potency.

One data set relates to HOP92. Put plainly: In vitro cytotoxicity, expanded lung cancer panel. Format: cell-based. Particulars: Homo sapiens, HOP-92.
The subject of data set [1] is A549 cells. The experiment in a line: Intracellular ROS, DCFDA/DCFHDA staining. Format: cell-based, human. The settings on record: A549, DCFDA dye, 48 h. The procedure, abridged:
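Seeded A549 cells (3 × 10^4 per well) adhered 24 h at 37 °C, then received test compound at 1, 3.5 or 5 μM for 48 h. Cells were loaded with 10 μM DCFHDA for 30 min at 37 °C and moved to PBS. Intracellular ROS was imaged by fluorescence microscopy. H2O2 (0.05%) was the positive control.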

In a further data set the test system is HOP62. Put plainly: In vitro cytotoxicity, expanded lung cancer panel. Type of data set: cell-based. Particulars: Homo sapiens, HOP-62.
Data set [2] deals with HCT-116 (colon carcinoma). Put plainly: MTT assay, cytotoxicity/growth inhibition. Format: cell-based. Particulars: Homo sapiens; for IC50: HCT-116; for inhibition at 20 µM: HCT-116, 48 h, read-out: Cytotoxic Activity (% Growth Inhibition). The procedure, abridged:
(§1)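 Cells were grown in RPMI (A549, HCT-116, PC-3) or DMEM (MCF-7) with 10% FBS at 37 °C and 5% CO2. Seeding per well was […] and PC-3 8 × 10^4 cells. […] MTT 250 μg/mL, 4 h; DMSO; A570; triplicate; mean ± SE.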
For orientation: Tetrazolium dyes change colour on reduction, which living cells bring about.

For data set [3], the system named is A549 cells. The experiment in a line: DAPI staining, nuclear morphology / apoptosis. Format: cell-based, human. The settings on record: A549, 1, 3.5 and 5 μM, 48 h. The procedure, abridged: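 A549 cells (3 × 10^4 per well) were grown 48 h, then exposed to test compound at 1, 3.5 and 5 μM for 48 h. Cells were washed in PBS, fixed in ice-cold 4% paraformaldehyde for 20 min and permeabilised with 0.25% Triton X-100. Staining was DAPI at 1 μg/mL final for 30 min, read by fluorescence microscopy. Cisplatin 17 μM was the positive control.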

Data set [4] relates to PC-3 (prostate carcinoma). The experiment in a line: MTT assay, cytotoxicity/growth inhibition. Type of data set: cell-based. Particulars: Homo sapiens; for inhibition at 20 µM: 48 h, read-out: Cytotoxic Activity (% Growth Inhibition). The procedure, abridged: as §1
The subject of another data set is MCF-7 (breast carcinoma). The experiment in a line: MTT assay, cytotoxicity/growth inhibition. Type of data set: cell-based. Particulars: Homo sapiens; for IC50: MCF7; for inhibition at 20 µM: MCF7, 48 h, read-out: Cytotoxic Activity (% Growth Inhibition). The procedure, abridged: as §1
A further data set relates to A549 (lung carcinoma). The experiment in a line: MTT assay, cytotoxicity/growth inhibition. Format: cell-based, human. Particulars: for Cytotoxic Activity (% Growth Inhibition): A549, 20 μM concentration, MTT, 48 h, 20 µM; for IC50 / inhibition at 20 µM: Homo sapiens; for IC50: A549; for inhibition at 20 µM: A549, 48 h, read-out: Cytotoxic Activity (% Growth Inhibition), A549, 20 μM concentration, MTT, 48 h. The method, boiled down: as §1

Data set [5] concerns normal human embryonic kidney cells (HEK293). Put plainly: Selectivity index versus normal cell line. Type of data set: cell-based.
For data set [6], the system named is A549 cells. Put plainly: Mitochondrial membrane potential, Rhodamine-123 staining. Particulars: A549, Rh-123 dye, 1, 3.5 and 5 μM, 48 h, versus untreated cells. Format: cell-based, human. The procedure, abridged:
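A549 cells (3 × 10^4 per well) adhered 24 h at 37 °C and were treated with test compound at 1, 3.5 and 5 μM for 48 h. They were stained with 10 μM rhodamine-123 for 30 min at 37 °C and washed in PBS. Fluorescence microscopy read mitochondrial membrane potential as Rh-123 fluorescence, compared with untreated cells.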

Each structure is given as a SMILES string. Entries after “also recorded” stand apart in the source; their conditions may differ.

As for `COc1ccc(CC(=O)OCC2=CCC3[C@](C)(CO)[C@H](O)CC[C@@]3(C)[C@@H]2/C=C/C2=CCOC2=O)cc1` (stereo partly drawn) [Compound 9s, ((1S,5R,6R,8aR)-6-Hydroxy-5-(hydroxymethyl)-5,8a-dimethyl-1-((E)-2-(2-oxo-2,5-dihydrofuran-3-yl)vinyl)-1,4,4a,5,6,7,8,8a-octahydronaphthalen-2-yl)methyl 2-(4-Methoxyphenyl)acetate], the half-maximal inhibitory concentration (IC50) is 38.6 µM with HOP92; 13 µM in the data set on HOP62; more than 20 µM in data set [2]; more than 20 µM in data set [4]; 14.6 µM in the data set on MCF-7 (breast carcinoma); 3.5 µM in the data set with A549 (lung carcinoma). Moreover, in the data set on A549 cells [1] (1 μM), the “intracellular ROS generation” value was “increases reactive oxygen species (ROS); also recorded: significantly induced more ROS generation”. In addition, the “intracellular ROS levels” value in the data set with A549 cells [1] (3.5 and 5 μM) is reported as “ROS levels decrease”. Besides, the inhibition at 20 µM in [2] came out at 4.1 ± 0.97%; in [4], 27.6 ± 0.89%; with MCF-7 (breast carcinoma) it was 54 ± 0.74%; in the data set with A549 (lung carcinoma), 82%. The “nuclear morphology / apoptosis (DAPI staining)” value in the data set on A549 cells [3] is “nuclear morphological changes; also recorded: altered staining pattern, apoptotic bodies, and condensed chromatin; also recorded: induces apoptosis”. The “Cytotoxic Activity (% Growth Inhibition)” value in the data set with A549 (lung carcinoma) is 82.2 ± 0.78%. In addition, the “potency relative to andrographolide (times / fold more potent)” value in the data set with A549 (lung carcinoma) (A549, ratio of IC50 values) is listed as approximately 7. Also, the “selectivity index (SI) wrt HEK cell line” value in [5] (A549 versus HEK293) is listed as 13.9; in [5] (HOP62 versus HEK293), 3.7; in data set [5] (HOP92 versus HEK293), 1.26. Also, in the data set with A549 cells [6], the “mitochondrial membrane potential (MMP)” value was “disturbed mitochondrial membrane potential (MMP); also recorded: significant reduction in MMP; also recorded: disturbs mitochondrial membrane potential”.
`C[C@]1(CO)C2CC=C(COC(=O)Cc3ccc(Cl)c(Cl)c3)[C@@H](/C=C/C3=CCOC3=O)[C@]2(C)CC[C@H]1O` (stereo partly drawn) [Compound 9v, ((1S,5R,6R,8aR)-6-Hydroxy-5-(hydroxymethyl)-5,8a-dimethyl-1-((E)-2-(2-oxo-2,5-dihydrofuran-3-yl)vinyl)-1,4,4a,5,6,7,8,8a-octahydronaphthalen-2-yl)methyl 2-(3,4-Dichlorophenyl)acetate]: the IC50 in data set [2] is more than 20 µM; in data set [4], more than 20 µM; in the data set on MCF-7 (breast carcinoma), more than 20 µM; in the data set with A549 (lung carcinoma) it was 7.5 µM. Moreover, the inhibition at 20 µM in data set [2] worked out at 5.7 ± 6.1%; in [4], 26.5 ± 0.54%; in the data set with MCF-7 (breast carcinoma), 29 ± 0.78%; in the data set on A549 (lung carcinoma), 72%. For the same compound, in the data set with A549 (lung carcinoma), the “Cytotoxic Activity (% Growth Inhibition)” value turned out to be 72.7 ± 0.54%.
Turning to `CCCCCCCC(=O)OCC1=CCC2[C@](C)(CO)[C@H](O)CC[C@@]2(C)[C@@H]1/C=C/C1=CCOC1=O` (stereo partly drawn) [Compound 9w, ((1S,5R,6R,8aR)-6-Hydroxy-5-(hydroxymethyl)-5,8a-dimethyl-1-((E)-2-(2-oxo-2,5-dihydrofuran-3-yl)vinyl)-1,4,4a,5,6,7,8,8a-octahydronaphthalen-2-yl)methyl Octanoate], the inhibition at 20 µM in data set [2] was 23.9 ± 0.58%; in data set [4], 67 ± 0.75%; in the data set with MCF-7 (breast carcinoma), 25 ± 0.36%; with A549 (lung carcinoma), 16.8 ± 0.93%.
With `CCCCCCCCCC(=O)OCC1=CCC2[C@](C)(CO)[C@H](O)CC[C@@]2(C)[C@@H]1/C=C/C1=CCOC1=O` (stereo partly drawn) [Compound 9x, ((1S,5R,6R,8aR)-6-Hydroxy-5-(hydroxymethyl)-5,8a-dimethyl-1-((E)-2-(2-oxo-2,5-dihydrofuran-3-yl)vinyl)-1,4,4a,5,6,7,8,8a-octahydronaphthalen-2-yl)methyl Decanoate], the inhibition at 20 µM in [2] came out at 2.7 ± 0.51%; in data set [4], 24 ± 0.83%; in the data set on MCF-7 (breast carcinoma), 46 ± 0.84%; in the data set on A549 (lung carcinoma) it was 23.2 ± 0.74%.
Taken in the same sequence, the figures for `CCCCCCCCCCCC(=O)OCC1=CCC2[C@](C)(CO)[C@H](O)CC[C@@]2(C)[C@@H]1/C=C/C1=CCOC1=O` (stereo partly drawn) [Compound 9y, ((1S,5R,6R,8aR)-6-Hydroxy-5-(hydroxymethyl)-5,8a-dimethyl-1-((E)-2-(2-oxo-2,5-dihydrofuran-3-yl)vinyl)-1,4,4a,5,6,7,8,8a-octahydronaphthalen-2-yl)methyl Dodecanoate] were 4.6 ± 0.44%, 66 ± 0.47%, 38 ± 0.18% and 1.6 ± 0.98%.
